# Columns and labels:
# Type in all cases: functional
# [1] = system: MDA-MB-231; experiment: Growth inhibition of human MDA-MB-231 cells after 48 hrs by sulforhodamine B assay; details: MDA-MB-231, 48 h
# How it was run: (§1)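 NCI 60-panel five-dose test at 10-fold dilutions, 10^-4 to 10^-8 M, with 48 h continuous exposure and SRB protein read-out. Percent growth derived from time-zero, untreated-control and treated absorbances. GI50 is the concentration where [(Ti-Tz)/(C-Tz)]×100 = 50. TGI is taken at Ti = Tz. LC50 is taken at [(Ti-Tz)/Tz]×100 = -50.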
# [2] = Growth inhibition of human Hs 578T cells after 48 hrs by sulforhodamine B assay; details: for CC50: read-out: LC50 (the source's name); how it was run: as §1
# [3] = system: PC-3; experiment: Growth inhibition of human PC3 cells after 48 hrs by sulforhodamine B assay; details: PC-3, 48 h
# How it was run: (§2)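 NCI five-dose screen on the full 60-cell-line panel. Cells were given 10-fold dilutions from 10^-4 to 10^-8 M with continuous 48 h exposure, and growth was read by SRB staining. Percent growth was taken from time-zero, control and treated absorbances. GI50, TGI and LC50 were then derived, the GI50 being the concentration that gives a 50% lower net protein increase than control.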
# [4] = system: UO-31; experiment: Growth inhibition of human UO31 cells after 48 hrs by sulforhodamine B assay; details: UO-31, 48 h
# How it was run: (§3)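 NCI 60-cell panel, five concentrations (10-fold dilutions, 0.01–100 µM), 48 h continuous exposure; SRB protein stain read spectrophotometrically. Percent growth from time-zero, untreated-control and treated absorbances. GI50 is the concentration giving 50% lower net protein increase than control. Values beyond the tested range are reported as more or less than the highest or lowest concentration.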
# [5] = system: SN12C; experiment: Growth inhibition of human SN12C cells after 48 hrs by sulforhodamine B assay; how it was run: as §2
# [6] = system: OVCAR-5; experiment: Growth inhibition of human OVCAR5 cells after 48 hrs by sulforhodamine B assay; details: OVCAR-5, 48 h; how it was run: as §2
# [7] = system: Malme-3M; experiment: Growth inhibition of human MALME-3M cells after 48 hrs by sulforhodamine B assay; how it was run: as §1
# [8] = system: SNB-75; experiment: Growth inhibition of human SNB75 cells after 48 hrs by sulforhodamine B assay; details: SNB-75, 48 h; for CC50: read-out: LC50 (the source's name); how it was run: as §3
# [9] = system: SF-539; experiment: Growth inhibition of human SF539 cells after 48 hrs by sulforhodamine B assay; details: SF-539, 48 h; for CC50: read-out: LC50 (the source's name); how it was run: as §2
# [10] = Growth inhibition of human HCC2998 cells after 48 hrs by sulforhodamine B assay; details: HCC 2998, 48 h; for CC50: read-out: LC50 (the source's name); how it was run: as §1
# [11] = system: COLO 205; experiment: Growth inhibition of human COLO205 cells after 48 hrs by sulforhodamine B assay; details: COLO 205, 48 h; how it was run: as §1
# [12] = system: A549; experiment: Growth inhibition of human A549/ATCC cells after 48 hrs by sulforhodamine B assay; details: A549, 48 h; how it was run: as §1
# [13] = system: CCRF-CEM; experiment: Growth inhibition of human CCRF-CEM cells after 48 hrs by sulforhodamine B assay; how it was run: as §1
# [14] = system: TK-10; experiment: Growth inhibition of human TK10 cells assessed as cell growth at 10^-5 M after 48 hrs by sulforhodamine B assay; details: TK-10, 48 h, read-out: Activity
# How it was run: (§4)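 NCI primary one-dose screen: single concentration of 10^-5 M added to culture, 48 h incubation, SRB protein-dye endpoint. Percent growth of treated cells measured spectrophotometrically against untreated controls.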
# [15] = system: ACHN; experiment: Growth inhibition of human ACHN cells assessed as cell growth at 10^-5 M after 48 hrs by sulforhodamine B assay; details: read-out: Activity
# How it was run: (§5)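 NCI 60-cell-line primary screen. Single concentration of 10^-5 M, 48 h incubation. End point by sulforhodamine B protein staining read spectrophotometrically. Reported as percent growth of treated cells relative to untreated control cells.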
# [16] = system: A498; experiment: Growth inhibition of human A498 cells assessed as cell growth at 10^-5 M after 48 hrs by sulforhodamine B assay; details: A498, 48 h, read-out: Activity; how it was run: as §5
# [17] = Growth inhibition of human NCI-ADR-RES cells assessed as cell growth at 10^-5 M after 48 hrs by sulforhodamine B assay; details: read-out: Activity
# How it was run: (§6)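 NCI 60-cell-line primary one-dose screen. Cells were exposed to a single 10^-5 M concentration for 48 h. The end point was sulforhodamine B protein staining, read spectrophotometrically. Results are reported as percent growth of treated cells relative to untreated control cells.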
# [18] = system: OVCAR-5; experiment: Growth inhibition of human OVCAR5 cells assessed as cell growth at 10^-5 M after 48 hrs by sulforhodamine B assay; details: OVCAR-5, 48 h, read-out: Activity; how it was run: as §6
# [19] = system: IGROV-1; experiment: Growth inhibition of human IGROV1 cells assessed as cell growth at 10^-5 M after 48 hrs by sulforhodamine B assay; details: IGROV-1, 48 h, read-out: Activity; how it was run: as §5
# [20] = system: UACC-257; experiment: Growth inhibition of human UACC257 cells assessed as cell growth at 10^-5 M after 48 hrs by sulforhodamine B assay; details: UACC-257, 48 h, read-out: Activity; how it was run: as §4
# [21] = system: MDA-MB-435; experiment: Growth inhibition of human MDA-MB-435 cells assessed as cell growth at 10^-5 M after 48 hrs by sulforhodamine B assay; details: MDA-MB-435, 48 h, read-out: Activity; how it was run: as §6
# [22] = system: HCT-116; experiment: Growth inhibition of human HCT116 cells assessed as cell growth at 10^-5 M after 48 hrs by sulforhodamine B assay; details: HCT-116, 48 h, read-out: Activity; how it was run: as §5
# [23] = system: COLO 205; experiment: Growth inhibition of human COLO205 cells assessed as cell growth at 10^-5 M after 48 hrs by sulforhodamine B assay; details: COLO 205, 48 h, read-out: Activity; how it was run: as §5
# [24] = system: HOP-92; experiment: Growth inhibition of human HOP92 cells assessed as cell growth at 10^-5 M after 48 hrs by sulforhodamine B assay; details: HOP-92, 48 h, read-out: Activity; how it was run: as §5
# [25] = system: A549; experiment: Growth inhibition of human A549/ATCC cells assessed as cell growth at 10^-5 M after 48 hrs by sulforhodamine B assay; details: A549, 48 h, read-out: Activity; how it was run: as §5
# [26] = system: MOLT-4; experiment: Growth inhibition of human MOLT4 cells assessed as cell growth at 10^-5 M after 48 hrs by sulforhodamine B assay; details: MOLT-4, 48 h, read-out: Activity; how it was run: as §6
# [27] = system: CCRF-CEM; experiment: Growth inhibition of human CCRF-CEM cells assessed as cell growth at 10^-5 M after 48 hrs by sulforhodamine B assay; details: read-out: Activity; how it was run: as §5
smiles,measurement,setting,value
COc1cc(/C=C/C(=O)c2ccc(NC(=O)CN3CCN(c4cc5c(cc4F)c(=O)c(C(=O)O)cn5C4CC4)CC3)cc2)cc(OC)c1OC,GI50,[1],0.51 µM
same,LC50 (50% lethal concentration),[1],> 100 µM
same,GI50,[2],53.8 µM
same,TGI,[2],> 100 µM
same,CC50,[2],> 100 µM
same,GI50,[3],0.56 µM
same,LC50,[3],> 100 µM
same,TGI,[3],> 100 µM
same,GI50,[4],1.17 µM
same,LC50 (concentration killing 50% of cells),[4],> 100 µM
same,TGI,[4],6.8 µM
same,GI50,[5],0.53 µM
same,"LC50 (lethal concentration, 50% net cell kill)",[5],> 100 µM
same,TGI,[5],12.2 µM
same,GI50,[6],1.87 µM
same,LC50,[6],> 100 µM
same,TGI,[6],7.36 µM
same,GI50,[7],1.81 µM
same,LC50,[7],> 100 µM
same,TGI,[7],7.65 µM
same,GI50,[8],5.75 µM
same,TGI,[8],> 100 µM
same,CC50,[8],> 100 µM
same,GI50,[9],0.49 µM
same,TGI,[9],2.62 µM
same,CC50,[9],> 100 µM
same,GI50,[10],2.76 µM
same,TGI,[10],11.4 µM
same,CC50,[10],> 100 µM
same,GI50,[11],1.62 µM
same,"LC50 (lethal concentration, 50% net cell kill)",[11],> 100 µM
same,TGI,[11],15.4 µM
same,GI50,[12],0.37 µM
same,LC50 (concentration giving 50% net cell kill),[12],> 100 µM
same,TGI,[12],2.14 µM
same,GI50,[13],0.32 µM
same,LC50 (concentration giving 50% net cell kill),[13],> 100 µM
same,growth at 10 µM,[14],19.1%
same,growth at 10 µM,[15],10.8%
same,growth at 10 µM,[16],-43.8%
same,growth at 10 µM,[17],98.2%
same,growth at 10 µM,[18],16.9%
same,growth at 10 µM,[19],-1.19%
same,growth at 10 µM,[20],30.8%
same,growth at 10 µM,[21],-1.52%
same,growth at 10 µM,[22],-88.2%
same,growth at 10 µM,[23],-12.8%
same,growth at 10 µM,[24],-1.75%
same,growth at 10 µM,[25],-19.2%
same,growth at 10 µM,[26],-1.1%
same,growth at 10 µM,[27],-13.7%
O=C(CN1CCN(c2cc3c(cc2F)c(=O)c(C(=O)O)cn3C2CC2)CC1)Nc1ccc(C(=O)/C=C/c2ccccc2)cc1,GI50,[1],1.84 µM
same,LC50 (50% lethal concentration),[1],> 100 µM
same,TGI,[1],5.13 µM
same,GI50,[2],4.99 µM
same,TGI,[2],> 100 µM
same,CC50,[2],> 100 µM
same,GI50,[3],3.16 µM
same,LC50,[3],> 100 µM
same,TGI,[3],> 100 µM
same,GI50,[4],2.78 µM
same,LC50 (concentration killing 50% of cells),[4],> 100 µM
same,TGI,[4],45.4 µM
same,GI50,[5],3.02 µM
same,"LC50 (lethal concentration, 50% net cell kill)",[5],> 100 µM
same,TGI,[5],> 100 µM
same,GI50,[6],5.35 µM
same,LC50,[6],> 100 µM
same,TGI,[6],> 100 µM
same,GI50,[7],2.89 µM
same,LC50,[7],> 100 µM
same,TGI,[7],8.87 µM
same,GI50,[8],3.22 µM
same,TGI,[8],> 100 µM
same,CC50,[8],> 100 µM
same,GI50,[9],3.6 µM
same,TGI,[9],> 100 µM
same,CC50,[9],> 100 µM
same,GI50,[10],39.6 µM
same,TGI,[10],> 100 µM
same,CC50,[10],> 100 µM
same,GI50,[11],36.3 µM
same,"LC50 (lethal concentration, 50% net cell kill)",[11],> 100 µM
same,TGI,[11],> 100 µM
same,GI50,[12],2.41 µM
same,LC50 (concentration giving 50% net cell kill),[12],> 100 µM
same,GI50,[13],4.09 µM
same,LC50 (concentration giving 50% net cell kill),[13],> 100 µM
same,TGI,[13],> 100 µM
same,growth at 10 µM,[14],39.9%
same,growth at 10 µM,[15],40%
same,growth at 10 µM,[16],57.7%
same,growth at 10 µM,[17],93.5%
same,growth at 10 µM,[18],82.6%
same,growth at 10 µM,[19],42.9%
same,growth at 10 µM,[20],61.1%
same,growth at 10 µM,[21],19.2%
same,growth at 10 µM,[22],-83.6%
same,growth at 10 µM,[23],108%
same,growth at 10 µM,[24],14.9%
same,growth at 10 µM,[25],4.12%
same,growth at 10 µM,[26],19%
same,growth at 10 µM,[27],15.2%

# Source: ChEMBL document CHEMBL2434966, “Novel N-4-piperazinyl-ciprofloxacin-chalcone hybrids: synthesis, physicochemical properties, anticancer and topoisomerase I and II inhibitory activity” (Eur J Med Chem, 2013)
